One series deals with Escherichia coli. The experiment in a line: In vitro antibacterial activity against Escherichia coli NIH JC-2. The note with it: Escherichia coli; read-out: MIC. The series is classed as functional. The method, boiled down:
(§1)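 MIC (μg/mL) by 2-fold agar dilution on Sensitivity Test agar, following the Japan Society of Chemotherapy MIC Committee method. Inocula were about 10⁶ cfu/mL. Growth was read after 20 h incubation at 37 °C.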

The test system of a further series is Klebsiella pneumoniae. Briefly: In vitro antibacterial activity against Klebsiella pneumoniae K-1966. The series is classed as functional. The note with it: Klebsiella pneumoniae; read-out: MIC. The method, boiled down:
as §1

Series [1] is filed under the species Mus musculus. Briefly: Compound was evaluated for oral efficacy on systemic infections in mice by Escherichia coli KC-14. The series is classed as functional. The method, boiled down: (§2)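 Male ddY mice (20 ± 2 g), seven per dose group. Challenge was intraperitoneal, 0.5 mL of bacteria suspended in 5% gastric mucin: E. coli KC-14 at 4.3 × 10⁴ cfu/mL or P. aeruginosa E-2 at 2.88 × 10⁵ cfu/mL. Drug was suspended in 0.5% HPC-SL and given orally 2 h (E. coli) or 1 h (P. aeruginosa) after challenge. ED50 was calculated by Probit from 7-day survival.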

The species entered for series [2] is Mus musculus. Briefly: Compound was evaluated for oral Pseudomonas aeruginosa E-2. The series is classed as functional. The method, boiled down:
as §2

A further series has as its system Pseudomonas aeruginosa. Briefly: In vitro antibacterial activity against Pseudomonas aeruginosa E-2. The class given is functional. The note with it: Pseudomonas aeruginosa; read-out: MIC. In outline: as §1
The next series has as its system Shigella flexneri. Briefly: In vitro antibacterial activity against Shigella flexneri 2a EW-10. The series is classed as functional. The note with it: Shigella flexneri; read-out: MIC. The method, boiled down: as §1
The next series has as its system Serratia marcescens. Briefly: In vitro antibacterial activity against Serratia marcescens IFO 3736. The class given is functional. The note with it: Serratia marcescens, IFO 3736; read-out: MIC. The method, boiled down: as §1
The next series has as its system Staphylococcus aureus. Briefly: In vitro antibacterial activity against Staphylococcus aureus 209P JC-1. The class given is functional. Conditions: Staphylococcus aureus; read-out: MIC. In outline:
as §1

The test system of the next series is Micrococcus luteus. Briefly: In vitro antibacterial activity against Micrococcus luteus ATCC 9341. The class given is functional. The note with it: Micrococcus luteus, ATCC 9341; read-out: MIC. In outline:
as §1

Series [3] in a line: Lethal dose on systemic infections in mice after oral administration. The class given is toxicity, organism-based. Conditions: mouse, in vivo. In outline:
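Acute oral toxicity: the suspension was given orally in 0.5% HPC-SL to Slc:SD rats, although the section heading says mice. Males weighed 141-168 g and females 113-127 g, five per group. LD50 was determined by the method of Weil 7 days after dosing.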

In general, MIC refers to the lowest concentration that inhibits growth of the organism. In general, ED50 refers to the dose that gives a 50% effect, or the effect in half of the subjects. Low values mean greater potency, high ones weaker potency. One may read the LD50 as the dose expected to kill half of the subjects tested. High values mean lower toxicity, low ones greater toxicity.

In brackets after ≈: the same amount, converted by molar mass. Bounds are passed on as bounds.

For the compound `O=C(O)c1cn(C2CC2)c2cc(N3CCNCC3)c(F)cc2c1=O` [CIPROFLOXACIN], the minimal inhibitory concentration (MIC) in the series on Escherichia coli came to 0.0125 µg/mL (≈ 0.0377 µM); in the series with Klebsiella pneumoniae, 0.006 µg/mL (≈ 0.0181 µM); with Pseudomonas aeruginosa, 0.2 µg/mL (≈ 0.604 µM); in the series on Shigella flexneri, 0.006 µg/mL (≈ 0.0181 µM); in the series with Serratia marcescens, 0.1 µg/mL (≈ 0.302 µM); in the series on Staphylococcus aureus, 0.1 µg/mL (≈ 0.302 µM). Besides, the MIC in the series on Micrococcus luteus came out at 1.56 µg/mL (≈ 4.71 µM). The values for the ED50 in the series filed under Mus musculus [1] and in the series filed under Mus musculus [2] were 0.45 mg/kg and 9.01 mg/kg, respectively.
Take `CN1CCN(c2cc3c(cc2F)c(=O)c(C(=O)O)c2n3CS2)CC1`: the minimal inhibitory concentration (MIC) is 0.0125 µg/mL (≈ 0.0358 µM) in the series on Escherichia coli; 0.025 µg/mL (≈ 0.0716 µM) in the series with Klebsiella pneumoniae; 0.39 µg/mL (≈ 1.12 µM) with Pseudomonas aeruginosa; 0.006 µg/mL (≈ 0.0172 µM) with Shigella flexneri; 0.05 µg/mL (≈ 0.143 µM) with Serratia marcescens; 0.05 µg/mL (≈ 0.143 µM) with Staphylococcus aureus. Besides, the MIC with Micrococcus luteus came to 12.5 µg/mL (≈ 35.8 µM). Moreover, the figures for the ED50 in the series listed under Mus musculus [1] and in the series filed under Mus musculus [2] were 1.77 mg/kg and 16.4 mg/kg, respectively.
`CC1Sc2c(C(=O)O)c(=O)c3cc(F)c(N4CCN(C)CC4)cc3n21` (stereo not drawn): the MIC with Escherichia coli stood at 0.025 µg/mL (≈ 0.0688 µM); in the series with Klebsiella pneumoniae, 0.025 µg/mL (≈ 0.0688 µM); in the series with Pseudomonas aeruginosa, 0.39 µg/mL (≈ 1.07 µM); in the series on Shigella flexneri, 0.0125 µg/mL (≈ 0.0344 µM); in the series with Serratia marcescens, 0.05 µg/mL (≈ 0.138 µM); in the series on Staphylococcus aureus it was 0.1 µg/mL (≈ 0.275 µM). Besides, the MIC with Micrococcus luteus was 1.56 µg/mL (≈ 4.29 µM). In addition, the ED50 in the series listed under Mus musculus [1] amounted to 0.97 mg/kg; in the series filed under Mus musculus [2], 8.84 mg/kg.
As for `CCOC(=O)c1c2n(c3cc(N4CCN(CC(C)=O)CC4)c(F)cc3c1=O)C(C)S2` (stereo not drawn), the ED50 in the series filed under Mus musculus [1] is 0.78 mg/kg; in the series listed under Mus musculus [2], 27 mg/kg.
As for `CC1COc2c(N3CCN(C)CC3)c(F)cc3c(=O)c(C(=O)O)cn1c23` (stereo not drawn) [OFLOXACIN], the MIC in the series on Escherichia coli is 0.1 µg/mL (≈ 0.277 µM); with Klebsiella pneumoniae, 0.025 µg/mL (≈ 0.0692 µM); with Pseudomonas aeruginosa, 1.56 µg/mL (≈ 4.32 µM); in the series with Shigella flexneri, 0.1 µg/mL (≈ 0.277 µM); in the series with Serratia marcescens, 0.39 µg/mL (≈ 1.08 µM); in the series with Staphylococcus aureus it was 0.39 µg/mL (≈ 1.08 µM). Further, in the series on Micrococcus luteus, the MIC was 3.13 µg/mL (≈ 8.66 µM). Besides, the results for the ED50 in the series filed under Mus musculus [1] and in the series listed under Mus musculus [2] were 0.55 mg/kg and 23 mg/kg, respectively.
Consider `CC1Sc2c(C(=O)O)c(=O)c3cc(Cl)c(N4CCN(C)CC4)cc3n21` (stereo not drawn), for which the MIC with Escherichia coli amounted to 0.1 µg/mL (≈ 0.263 µM); with Klebsiella pneumoniae, 0.025 µg/mL (≈ 0.0658 µM); in the series with Pseudomonas aeruginosa, 1.56 µg/mL (≈ 4.11 µM); with Shigella flexneri it was 0.1 µg/mL (≈ 0.263 µM); in the series with Serratia marcescens it was 0.1 µg/mL (≈ 0.263 µM); with Staphylococcus aureus, 0.2 µg/mL (≈ 0.526 µM). In the series with Micrococcus luteus, the MIC stood at 3.13 µg/mL (≈ 8.24 µM).
Regarding `CN1CCN(c2cc3c(cc2Cl)c(=O)c(C(=O)O)c2n3CS2)CC1`, the minimum inhibitory concentration (MIC) in the series with Escherichia coli was found to be 0.2 µg/mL (≈ 0.547 µM); in the series with Klebsiella pneumoniae, 0.2 µg/mL (≈ 0.547 µM); with Pseudomonas aeruginosa it was 1.56 µg/mL (≈ 4.26 µM); in the series with Shigella flexneri, 0.1 µg/mL (≈ 0.273 µM); in the series with Serratia marcescens, 0.39 µg/mL (≈ 1.07 µM); in the series with Staphylococcus aureus, 0.2 µg/mL (≈ 0.547 µM). Besides, the MIC with Micrococcus luteus was determined as 6.25 µg/mL (≈ 17.1 µM).
With `CC1Sc2c(C(=O)O)c(=O)c3cc(F)c(N4CCN(c5ccccc5)CC4)cc3n21` (stereo not drawn), the minimum inhibitory concentration (MIC) in the series on Escherichia coli was over 100 µg/mL; in the series with Klebsiella pneumoniae it was over 100 µg/mL; in the series with Pseudomonas aeruginosa, over 100 µg/mL; in the series on Shigella flexneri, over 100 µg/mL; with Serratia marcescens it was over 100 µg/mL; in the series with Staphylococcus aureus it was 3.13 µg/mL (≈ 7.36 µM). The MIC in the series with Micrococcus luteus is 12.5 µg/mL (≈ 29.4 µM).
`CC1Sc2c(C(=O)O)c(=O)c3cc(F)c(N4CCCNCC4)cc3n21` (stereo not drawn): the MIC worked out at 0.2 µg/mL (≈ 0.55 µM) in the series on Escherichia coli; 0.2 µg/mL (≈ 0.55 µM) in the series on Klebsiella pneumoniae; 3.13 µg/mL (≈ 8.61 µM) in the series with Pseudomonas aeruginosa; 0.1 µg/mL (≈ 0.275 µM) in the series with Shigella flexneri; 0.39 µg/mL (≈ 1.07 µM) in the series with Serratia marcescens; 0.1 µg/mL (≈ 0.275 µM) in the series with Staphylococcus aureus. Moreover, the minimum inhibitory concentration (MIC) in the series on Micrococcus luteus turned out to be 3.13 µg/mL (≈ 8.61 µM).
With `CN1CCN(c2cc3c(cc2F)c(=O)c(C(=O)O)c2n3C(c3ccc(F)cc3F)S2)CC1` (stereo not drawn), the MIC was 0.39 µg/mL (≈ 0.845 µM) in the series on Escherichia coli; 0.78 µg/mL (≈ 1.69 µM) with Klebsiella pneumoniae; 3.13 µg/mL (≈ 6.78 µM) in the series on Pseudomonas aeruginosa; 0.78 µg/mL (≈ 1.69 µM) in the series on Shigella flexneri; 12.5 µg/mL (≈ 27.1 µM) in the series on Serratia marcescens; 1.56 µg/mL (≈ 3.38 µM) in the series with Staphylococcus aureus. For the same compound, the MIC with Micrococcus luteus stood at 6.25 µg/mL (≈ 13.5 µM).
As to `Cc1oc(=O)oc1CN1CCN(c2cc3c(cc2F)c(=O)c(C(=O)O)c2n3C(C)S2)CC1` (stereo not drawn) [PRULIFLOXACIN], the ED50 in the series filed under Mus musculus [1] worked out at 0.35 mg/kg; in the series listed under Mus musculus [2] it was 8.02 mg/kg. The LD50 in series [3] was over 500 mg/kg.
Take `CCOC(=O)c1c2n(c3cc(N4CCN(C)CC4)c(F)cc3c1=O)C(c1ccccc1)S2` (stereo not drawn): the ED50 in the series listed under Mus musculus [1] amounted to 0.89 mg/kg; in the series listed under Mus musculus [2] it was 18.1 mg/kg.

These data come from ChEMBL document CHEMBL1125554, “Studies on pyridonecarboxylic acids. 1. Synthesis and antibacterial evaluation of 7-substituted-6-halo-4-oxo-4H-[1,3]thiazeto[3,2-a]quinoline-3-carboxylic acids” (J Med Chem, 1992).
